Measurements taken from ChEMBL document CHEMBL5058577, “EUbOPEN Chemogenomics Library 2 (Multiplex)” (2022).

System: U2OS
Experiment: Multiplex assay against U2OS
Format: toxicity, cell-based
Conditions: human
In short: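 Cells stained live at seeding with Hoechst33342, BioTracker Green Microtubule Cytoskeleton Dye, MitoTracker Red and Annexin V Alexa Fluor 680 were imaged on a CQ1 microscope at 37°C and 5% CO2 after compound addition. Their classification by CellPathfinder machine-learning gating ran from Hoechst high-intensity objects versus normal cells, to healthy, pyknosed or fragmented nuclei among normal cells, to mitotic or apoptotic among pyknosed cells. Tubulin, mitochondrial-mass and membrane-permeability phenotypes are per cents of healthy-nucleus cells.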

[1] = 12 h, 1 µM, compound concentration 1 uM, replicate 1
[2] = 12 h, 1 µM, compound concentration 1 uM, replicate 2
[3] = 12 h, 10 µM, compound concentration 10 uM, replicate 1
[4] = 12 h, 10 µM, compound concentration 10 uM, replicate 2
[5] = 24 h, 1 µM, compound concentration 1 uM, replicate 1
[6] = 24 h, 1 µM, compound concentration 1 uM, replicate 2
[7] = 24 h, 10 µM, compound concentration 10 uM, replicate 1
[8] = 24 h, 10 µM, compound concentration 10 uM, replicate 2
[9] = 48 h, 1 µM, compound concentration 1 uM, replicate 1
[10] = 48 h, 1 µM, compound concentration 1 uM, replicate 2
[11] = 48 h, 10 µM, compound concentration 10 uM, replicate 1
[12] = 48 h, 10 µM, compound concentration 10 uM, replicate 2

In the case of `OCCCNc1cc(-c2ccnc(Nc3cccc(Cl)c3)n2)ccn1`, the “Population Apoptotic (%)” value [1] is reported as 88%, the “Population Fragmented Nuclei (%)” value [1] is reported as 38% and the “Population Healthy Nuclei (%)” value [1] is reported as 52%. For the same molecule, the “Population Hoechst High Intensity Objects (%)” value [1] was 3%, the “Population Membrane Permeable-Phenotype (%)” value [1] was 8% and the “Population Mitochondria Different-Phenotype (%)” value [1] was 4%. For the same molecule, the “Population Mitotic Cells (%)” value [1] was 11%, the “Population Normal (%)” value [1] was 97% and the “Population Pyknosed Nuclei (%)” value [1] was 9%. For the same molecule, the “Population Tubulin-Different-Phenotype (%)” value [1] was 4%, the “Total Cell Count” value [1] was 200 and the “Population Apoptotic (%)” value [2] was 80%. The “Population Fragmented Nuclei (%)” value [2] was 27%, the “Population Healthy Nuclei (%)” value [2] was 51% and the “Population Hoechst High Intensity Objects (%)” value [2] was 5%. The “Population Membrane Permeable-Phenotype (%)” value [2] was 10%, the “Population Mitochondria Different-Phenotype (%)” value [2] was 18% and the “Population Mitotic Cells (%)” value [2] was 20%. For the same molecule, the “Population Normal (%)” value [2] was 94%, the “Population Pyknosed Nuclei (%)” value [2] was 20% and the “Population Tubulin-Different-Phenotype (%)” value [2] was 5%. For the same molecule, the “Total Cell Count” value [2] was 76, the “Population Apoptotic (%)” value [3] was 85% and the “Population Fragmented Nuclei (%)” value [3] was 37%. For the same molecule, the “Population Healthy Nuclei (%)” value [3] was 56%, the “Population Hoechst High Intensity Objects (%)” value [3] was 4% and the “Population Membrane Permeable-Phenotype (%)” value [3] was 46%. The “Population Mitochondria Different-Phenotype (%)” value [3] was 36%, the “Population Mitotic Cells (%)” value [3] was 14% and the “Population Normal (%)” value [3] was 95%. The “Population Pyknosed Nuclei (%)” value [3] was 6%, the “Population Tubulin-Different-Phenotype (%)” value [3] was 46% and the “Total Cell Count” value [3] was 237. The “Population Apoptotic (%)” value [4] was 91%, the “Population Fragmented Nuclei (%)” value [4] was 24% and the “Population Healthy Nuclei (%)” value [4] was 64%. The “Population Hoechst High Intensity Objects (%)” value [4] was 10%, the “Population Membrane Permeable-Phenotype (%)” value [4] was 47% and the “Population Mitochondria Different-Phenotype (%)” value [4] was 51%. For the same molecule, the “Population Mitotic Cells (%)” value [4] was 8%, the “Population Normal (%)” value [4] was 89% and the “Population Pyknosed Nuclei (%)” value [4] was 11%. For the same molecule, the “Population Tubulin-Different-Phenotype (%)” value [4] was 61%, the “Total Cell Count” value [4] was 118 and the “Population Apoptotic (%)” value [5] was 96%. For the same molecule, the “Population Fragmented Nuclei (%)” value [5] was 43%, the “Population Healthy Nuclei (%)” value [5] was 43% and the “Population Hoechst High Intensity Objects (%)” value [5] was 7%. For the same molecule, the “Population Membrane Permeable-Phenotype (%)” value [5] was 10%, the “Population Mitochondria Different-Phenotype (%)” value [5] was 10% and the “Population Mitotic Cells (%)” value [5] was 4%. The “Population Normal (%)” value [5] was 92%, the “Population Pyknosed Nuclei (%)” value [5] was 13% and the “Population Tubulin-Different-Phenotype (%)” value [5] was 6%. The “Total Cell Count” value [5] was 200, the “Population Apoptotic (%)” value [6] was 94% and the “Population Fragmented Nuclei (%)” value [6] was 40%. The “Population Healthy Nuclei (%)” value [6] was 33%, the “Population Membrane Permeable-Phenotype (%)” value [6] was 16% and the “Population Mitochondria Different-Phenotype (%)” value [6] was 25%. For the same molecule, the “Population Mitotic Cells (%)” value [6] was 5%, the “Population Pyknosed Nuclei (%)” value [6] was 25% and the “Population Tubulin-Different-Phenotype (%)” value [6] was 16%. For the same molecule, the “Total Cell Count” value [6] was 77, the “Population Apoptotic (%)” value [7] was 88% and the “Population Fragmented Nuclei (%)” value [7] was 37%. For the same molecule, the “Population Healthy Nuclei (%)” value [7] was 50%, the “Population Hoechst High Intensity Objects (%)” value [7] was 11% and the “Population Membrane Permeable-Phenotype (%)” value [7] was 34%. For the same molecule, the “Population Mitochondria Different-Phenotype (%)” value [7] was 40%, the “Population Mitotic Cells (%)” value [7] was 12% and the “Population Normal (%)” value [7] was 88%. The “Population Pyknosed Nuclei (%)” value [7] was 12%, the “Population Tubulin-Different-Phenotype (%)” value [7] was 37% and the “Total Cell Count” value [7] was 229. The “Population Apoptotic (%)” value [8] was 95%, the “Population Fragmented Nuclei (%)” value [8] was 30% and the “Population Healthy Nuclei (%)” value [8] was 49%. For the same molecule, the “Population Hoechst High Intensity Objects (%)” value [8] was 12%, the “Population Membrane Permeable-Phenotype (%)” value [8] was 43% and the “Population Mitochondria Different-Phenotype (%)” value [8] was 54%. For the same molecule, the “Population Mitotic Cells (%)” value [8] was 4%, the “Population Normal (%)” value [8] was 87% and the “Population Pyknosed Nuclei (%)” value [8] was 20%. For the same molecule, the “Population Tubulin-Different-Phenotype (%)” value [8] was 61%, the “Total Cell Count” value [8] was 128 and the “Population Apoptotic (%)” value [9] was 95%. For the same molecule, the “Population Fragmented Nuclei (%)” value [9] was 56%, the “Population Healthy Nuclei (%)” value [9] was 22% and the “Population Hoechst High Intensity Objects (%)” value [9] was 16%. For the same molecule, the “Population Membrane Permeable-Phenotype (%)” value [9] was 30%, the “Population Mitochondria Different-Phenotype (%)” value [9] was 14% and the “Population Mitotic Cells (%)” value [9] was 4%. For the same molecule, the “Population Normal (%)” value [9] was 83%, the “Population Pyknosed Nuclei (%)” value [9] was 21% and the “Population Tubulin-Different-Phenotype (%)” value [9] was 26%. For the same molecule, the “Total Cell Count” value [9] was 227, the “Population Apoptotic (%)” value [10] was 100% and the “Population Fragmented Nuclei (%)” value [10] was 59%. For the same molecule, the “Population Healthy Nuclei (%)” value [10] was 11%, the “Population Hoechst High Intensity Objects (%)” value [10] was 12% and the “Population Mitochondria Different-Phenotype (%)” value [10] was 20%. The “Population Mitotic Cells (%)” value [10] was 0%, the “Population Normal (%)” value [10] was 87% and the “Population Pyknosed Nuclei (%)” value [10] was 28%. The “Population Tubulin-Different-Phenotype (%)” value [10] was 10%, the “Total Cell Count” value [10] was 99 and the “Population Apoptotic (%)” value [11] was 94%. For the same molecule, the “Population Fragmented Nuclei (%)” value [11] was 47%, the “Population Healthy Nuclei (%)” value [11] was 31% and the “Population Hoechst High Intensity Objects (%)” value [11] was 21%. The “Population Membrane Permeable-Phenotype (%)” value [11] was 43%, the “Population Mitochondria Different-Phenotype (%)” value [11] was 45% and the “Population Mitotic Cells (%)” value [11] was 5%. The “Population Normal (%)” value [11] was 78%, the “Population Pyknosed Nuclei (%)” value [11] was 21% and the “Population Tubulin-Different-Phenotype (%)” value [11] was 45%. The “Total Cell Count” value [11] was 223, the “Population Apoptotic (%)” value [12] was 96% and the “Population Fragmented Nuclei (%)” value [12] was 50%. For the same molecule, the “Population Healthy Nuclei (%)” value [12] was 25%, the “Population Hoechst High Intensity Objects (%)” value [12] was 23% and the “Population Membrane Permeable-Phenotype (%)” value [12] was 65%. For the same molecule, the “Population Mitochondria Different-Phenotype (%)” value [12] was 34%, the “Population Mitotic Cells (%)” value [12] was 4% and the “Population Normal (%)” value [12] was 76%. For the same molecule, the “Population Pyknosed Nuclei (%)” value [12] was 24%, the “Population Tubulin-Different-Phenotype (%)” value [12] was 65% and the “Total Cell Count” value [12] was 134.
